Type in all cases: cell-based
The target in assay [1] is T1, GPR35 (Homo sapiens, UniProt Q9HC97). Nature of the assay: Tango β-arrestin translocation gene reporter assay in Tango GPR35-bla U2OS cells. The settings on record: for agonist type in Tango β-arrestin translocation assay: compared to zaprinast; for Tango assays % zaprinast: efficacy relative to zaprinast, Tango GPR35-bla U2OS cells.
Assay [2] addresses T1, GPR35. Nature of the assay: DMR agonist assay after shRNA knockdown of GPR35 in HT29. The settings on record: all compounds at 10 μM; n = 4; mock transfection as control. In a few lines:
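HT29 cells seeded at 5000/well on biosensor plates, 24 h at 37 °C, then transiently transfected (Effectene, 0.05 μg plasmid DNA) with GPR35 shRNA in GFP-expressing pGFP-V-RS vector or control plasmid. Medium was renewed next day. About 48 h post-transfection, cells were washed into HBSS (20 mM Hepes, pH 7.1) and equilibrated 1 h at 26 °C. Label-free DMR was recorded kinetically after a 2 min baseline and compound addition.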

The target of assay [3] is T1, GPR35. Nature of the assay: DMR agonist assay in HT-29 cells. The settings on record: for agonist type in DMR assay: compared to zaprinast; for fold decrease in potency relative to 16a: compared with compound 16a.
Assay [4] deals with T1, GPR35. The settings on record: HT29; for blockage of the compound-induced DMR by compound 17: compound 17 at 64 μM.
In assay [5] the target is T1, GPR35. Nature of the assay: Receptor internalization assay in HT29. The settings on record: HT-29; 1 μM 16a, 10 μM 15a; 1 h at 37 °C. In a few lines:
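HT29 cells seeded at 10000/well on chamber slides, 24 h at 37 °C, then exposed to compound or matching DMSO for 1 h at 37 °C. Cells were fixed in 4% formaldehyde for 15 min and blocked/permeabilized for 2 h (goat serum, BSA, Triton X-100). Staining used anti-GPR35 T-14 (intracellular epitope, 1:500, 24 h), then Alexa Fluor 594 anti-goat (1:500, 1 h RT), with DAPI nuclei. Read by confocal imaging.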

For assay [6], the target named is T1, GPR35. The settings on record: zaprinast 1 μM in DMSO treated cells; n = 90.

Each structure is given as a SMILES string.

T1 sequence (Q9HC97 whole entry): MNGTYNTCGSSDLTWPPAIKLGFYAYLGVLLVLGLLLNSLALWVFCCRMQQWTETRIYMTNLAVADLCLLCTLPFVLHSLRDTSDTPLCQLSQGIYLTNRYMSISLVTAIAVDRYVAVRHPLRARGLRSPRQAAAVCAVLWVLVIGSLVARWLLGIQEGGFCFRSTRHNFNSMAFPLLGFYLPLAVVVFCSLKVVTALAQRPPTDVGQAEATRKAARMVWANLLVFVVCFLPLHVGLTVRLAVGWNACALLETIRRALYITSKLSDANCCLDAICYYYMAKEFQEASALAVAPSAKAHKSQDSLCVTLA

Consider `CC1=C(C#N)C(=C(C#N)C#N)OC1(C)C` [Compound 9, 2-(3-Cyano-4,5,5-trimethylfuran-2(5H)-ylidene)malononitrile], for which, at GPR35 [1], the “response in Tango assay” value is recorded as “detectable responses”, the “agonist type in Tango β-arrestin translocation assay” value is “partial agonists” and the “Tango assays % zaprinast” value is “weak”. In addition, on GPR35 [2], the “effect of shRNA knockdown of GPR35 on the compound-induced DMR” value (“effect of shRNA knockdown of GPR35” for short) is “significantly attenuated”.

On to `COC(=O)c1cnn(-c2ccc(F)cc2F)c1/C=N/NC(=S)NC(C)(C)C` [Compound 17, methyl-5-[(tert-butylcarbamothioylhydrazinylidene)methyl]-1-(2,4-difluorophenyl)-pyrazole-4-carboxylate, reference compound], for which the “DMR agonist activity in HT-29” value at GPR35 [3] is on record as “did not lead to any detectable DMR”. For the same compound, the “blockage of the zaprinast DMR by compound 17” value at GPR35 [4] (compound 17 at 64 μM (highest dose)) is given as “almost completely blocked”.

With `CCCCCCCCc1c(C(=O)O)sc2c(Br)csc12` [Compound 16b, 6-Bromo-3-octylthieno[3,2-b]thiophene-2-carboxylic Acid], at GPR35 [1], the “response in Tango assay” value is “detectable responses” and the “agonist type in Tango β-arrestin translocation assay” value was “partial agonists”.

Turning to `CC1=C(C#N)C(=C(C#N)C#N)OC1(C)c1ccc(Cl)c(Cl)c1Cl` (centres unmarked) [Compound 5, 2-(3-cyano-4,5-dimethyl-5-(2,3,4-trichlorophenyl)furan-2(5H)-ylidene)malononitrile], the “fold decrease in potency to trigger DMR signal relative to 1” value on GPR35 [3] (DMR EC50, compared with compound 1) is recorded as 350 fold. On GPR35 [4], the “blockage of the compound-induced DMR by compound 17” value is “only partially suppressed”.

With `CC1=C(C#N)C(=C(C#N)C#N)OC1(C)c1ccc(Cl)c(Cl)c1` (centres unmarked) [Compound 1, 2-(3-cyano-5-(3,4-dichlorophenyl)-4,5-dimethylfuran-2(5H)-ylidene)malononitrile], the “agonist type in DMR assay” value at GPR35 [3] was “full agonist”. Besides, at GPR35 [1], the “response in Tango assay” value is “dose-dependent and saturable responses”; the “agonist type in Tango β-arrestin translocation assay” value is “partial agonist”. Also, on GPR35 [2], the “effect of shRNA knockdown of GPR35” value was “significantly attenuated”.

Take `CCOC(=O)c1sc2c(Br)csc2c1C` [Compound 15a, Ethyl 6-Bromo-3-methylthieno[3,2-b]thiophene-2-carboxylate]: at GPR35 [5], the “internalization of endogenous GPR35” value is recorded as “unable to trigger receptor internalization”.

For the compound `O=C(O)c1cc2sccc2s1` [Compound 10, Thieno[3,2-b]thiophene-2-carboxylic Acid], on GPR35 [3] (DMR EC50), the “fold decrease in potency relative to 16a” value is “over 600 fold”. In addition, at GPR35 [1], the “response in Tango assay” value is given as “detectable responses” and the “agonist type in Tango β-arrestin translocation assay” value is reported as “partial agonists”.

`CCCCCCc1csc2cc(C(=O)O)sc12` [Compound 12, 6-Hexylthieno[3,2-b]thiophene-2-carboxylic Acid]: at GPR35 [1], the “response in Tango assay” value is “detectable responses” and the “agonist type in Tango β-arrestin translocation assay” value was “partial agonists”.

With `CCCCCCc1c(C(=O)O)sc2ccsc12` [Compound 11, 3-Hexylthieno[3,2-b]thiophene-2-carboxylic Acid], the “fold decrease in potency relative to 16a” value at GPR35 [3] (DMR EC50) was “about 54 fold”. In addition, the “blockage of the compound-induced DMR by compound 17” value at GPR35 [4] was “only partially suppressed”. Further, at GPR35 [1], the “response in Tango assay” value was “detectable responses” and the “agonist type in Tango β-arrestin translocation assay” value is given as “partial agonists”.

Consider `CC1=C(C#N)C(=C(C#N)C#N)OC1(c1ccccc1)C(F)(F)F` (centres unmarked) [Compound 3, 2-(3-cyano-4-methyl-5-phenyl-5-(trifluoromethyl)furan-2(5H)-ylidene)malononitrile], for which, on GPR35 [1], the “response in Tango assay” value was “dose-dependent and saturable responses”; the “agonist type in Tango β-arrestin translocation assay” value is on record as “partial agonists”.

Consider `Cc1csc2c1sc1cc(C(=O)O)sc12` [Compound 13, 5-Methyldithieno[3,2-b:2′,3′-d]thiophene-2-carboxylic Acid], for which, at GPR35 [4], the “blockage of the compound-induced DMR by compound 17” value is recorded as “only partially suppressed”. Also, on GPR35 [1], the “response in Tango assay” value is given as “detectable responses” and the “agonist type in Tango β-arrestin translocation assay” value was “partial agonists”. For the same compound, the “effect of shRNA knockdown of GPR35” value at GPR35 [2] is “significantly attenuated”.

Regarding `CC1=C(C#N)C(=C(C#N)C#N)OC1(C)c1ccc(F)cc1F` (centres unmarked) [Compound 8, 2-(3-cyano-5-(2,4-difluorophenyl)-4,5-dimethylfuran-2(5H)-ylidene)malononitrile], the “blockage of the compound-induced DMR by compound 17” value at GPR35 [4] is reported as “only partially suppressed”.

As for `CC1=C(C#N)C(=C(C#N)C#N)OC12CCCCC2` [Compound 7, 2-(3-cyano-4-methyl-1-oxaspiro[4.5]dec-3-en-2-ylidene)malononitrile], on GPR35 [4], the “blockage of the compound-induced DMR by compound 17” value is “only partially suppressed”. For the same compound, on GPR35 [1], the “response in Tango assay” value is on record as “detectable responses”, the “agonist type in Tango β-arrestin translocation assay” value was “partial agonists” and the “Tango assays % zaprinast” value is given as “weak”.

With `Cc1c(C(=O)O)sc2c(Br)csc12` [Compound 16a, 6-Bromo-3-methylthieno[3,2-b]thiophene-2-carboxylic Acid], the “agonist type in DMR assay” value on GPR35 [3] is “full agonist”. At GPR35 [1], the “response in Tango assay” value was “dose-dependent and saturable responses”; the “agonist type in Tango β-arrestin translocation assay” value is on record as “full agonist”. Further, the “internalization of endogenous GPR35” value on GPR35 [5] is “significant internalization”. For the same compound, at GPR35 [2], the “effect of shRNA knockdown of GPR35” value is recorded as “significantly attenuated”.

`CCCOc1ccccc1-c1nc2[nH]nnc2c(=O)[nH]1` [zaprinast, reference compound]: the “DMR assays % zaprinast” value at GPR35 [3] (efficacy relative to zaprinast, HT-29, DMR amplitude at 8 min post stimulation) amounted to 100 ± 5%. The “DMR amplitude, maximal response” value on GPR35 [3] (zaprinast 1 μM (saturating dose), about 8 min poststimulation, n = 32) was determined as 246 ± 11 pm. For the same compound, the “zaprinast DMR amplitude in the desensitization step (positive control)” value at GPR35 [6] came out at 238 ± 25 pm. In addition, at GPR35 [1], the “Tango assays % zaprinast” value amounted to 100 ± 7%. Further, the “effect of shRNA knockdown of GPR35” value at GPR35 [2] is recorded as “significantly attenuated”.

In the case of `CCCCCCCCCCCc1c(C(=O)O)sc2c(Br)csc12` [Compound 16c, 6-Bromo-3-undecylthieno[3,2-b]thiophene-2-carboxylic Acid], at GPR35 [1], the “response in Tango assay” value is “dose-dependent and saturable responses”; the “agonist type in Tango β-arrestin translocation assay” value was “partial agonists”.

Source of the values: paper PMC3198121 (Journal of Medicinal Chemistry, 2011).
